# Calls of active or inactive are those of the source. The rule behind the calls is not given here.
# What was measured:
# [1] = Stability of compound at pH 6; format: physicochemical; details: buffer
# NCI-H322 [2] = experiment: Inhibition of RNA pol2 CTD phosphorylation in human NCI-H322 cells at 1 uM after 12 hrs by Western blot analysis; format: cell-based
# Outline: (§1)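 Cells were treated with 1 μM compound for 12 h and then analysed by Western blot. Phospho-CTD was detected with the H5 antibody (diluted 1:1000), and β-actin (1:1000) served as the loading reference.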
# [3] = (§2) Antitumor activity against human H1299 cells assessed as cell viability after 3 days by sulforhodamine B assay; format: functional, cell-based; details: NCI-H1299, 72 h
# Outline: (§3)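 Monolayer cultures were grown in RPMI-1640 or DMEM with 10% heat-inactivated fetal calf serum and penicillin/streptomycin, at 37°C and 5% CO2. Cells were exposed for 3 days to compound from 10−4.5 M (31.6 μM) down to 10−8 M (10 nM), with 1% DMSO as the control. Viability was read by sulforhodamine B. IC50 was the dose halving surviving cells versus control, run in quadruplicate and repeated at least three times.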
# [4] = Stability of compound at pH 9; format: physicochemical; details: buffer
# [5] = Stability of compound at pH 7.4; format: physicochemical; details: buffer
# H1299 = experiment: Inhibition of RNA pol2 CTD phosphorylation in human H1299 cells at 1 uM after 12 hrs by Western blot analysis; format: cell-based; outline: as §1
# [6] = Stability of compound at pH 2; format: physicochemical; details: buffer
# H460 = experiment: Inhibition of RNA pol2 CTD phosphorylation in human H460 cells at 1 uM after 12 hrs by Western blot analysis; format: cell-based; outline: as §1
# [7] = Stability of compound at pH 4; format: physicochemical; details: buffer
# NCI-H460 [8] = experiment: Antitumor activity against human H460 cells assessed as cell viability after 3 days by sulforhodamine B assay; format: functional, cell-based; details: for IC50: NCI-H460, 72 h; outline: as §3
# [9] = Cytotoxicity against human T29 cells assessed as cell viability after 3 days by sulforhodamine B assay; format: cell-based; details: T29, 72 h; outline: as §3
# [10] = (§4) Antitumor activity against human NCI-H322 cells assessed as cell viability after 3 days by sulforhodamine B assay; format: functional, cell-based; details: NCI-H322, 72 h; outline: as §3
# NCI-H157 [11] = experiment: Inhibition of RNA pol2 CTD phosphorylation in human NCI-H157 cells at 1 uM after 12 hrs by Western blot analysis; format: cell-based; outline: as §1
# NCI-H157 [12] = experiment: Antitumor activity against human NCI-H157 cells assessed as cell viability after 3 days by sulforhodamine B assay; format: functional, cell-based; details: NCI-H157, 72 h; outline: as §3
# [13] = Cytotoxicity against mutant K-ras-transformed human T29Kt1 cells assessed as cell viability after 3 days by sulforhodamine B assay; format: functional, cell-based; details: T29Kt1, 72 h; outline: as §3
# NCI-H460 [14] = experiment: Cytotoxicity against human H460 cells assessed as cell viability after 3 days by sulforhodamine B assay; format: functional, cell-based; details: NCI-H460, 72 h; outline: as §3
# NCI-H1299 = experiment: as §2; format: functional, cell-based; outline: as §3
# NCI-H322 [15] = experiment: as §4; format: functional, cell-based; outline: as §3
Stability [1],Stability [4],Stability [5],Stability [6],Stability [7],IC50 (NCI-H460 [8]),IC50 (NCI-H157 [12]),Compound,inhibition (NCI-H322 [2]),IC50 [3],inhibition (H1299),inhibition (H460),IC50 [9],IC50 [10],inhibition (NCI-H157 [11]),IC50 [13],IC50 (NCI-H460 [14]),Activity (NCI-H1299),Activity (NCI-H460 [8]),Activity (NCI-H322 [15])
Stable,Stable,Stable,Unstable,Stable,≤ 200 nM,≤ 200 nM,OCc1cn(Cc2cccc(F)c2)c2ccc(Cl)cc12,inactive,≥ 13000 nM,inactive,Active,10000 nM,≥ 13000 nM,Active,160 nM,70 nM,–,–,–
Stable,Stable,Stable,Unstable,Stable,≤ 200 nM,≤ 200 nM,OCc1cn(Cc2cccc(Cl)c2)c2ccccc12,inactive,–,inactive,Active,> 31600 nM,–,Dose-dependent effect,160 nM,19 nM,Dose-dependent effect,Dose-dependent effect,Dose-dependent effect
Stable,Stable,Stable,Unstable,Stable,≤ 200 nM,≤ 200 nM,OCc1cn(Cc2ccc(Cl)cc2)c2ccccc12,inactive,–,inactive,Active,> 31600 nM,–,Dose-dependent effect,79 nM,16 nM,Dose-dependent effect,Dose-dependent effect,Dose-dependent effect
